Screens as filed in PubChem BioAssay.
NR3A LBD binder: NR3A (human) ligand-binding domain modulation. NR3A LBD differential scanning fluorimetry, Tm shift; 0% = protein alone, 100% = glycine-bound protein. Tm shift relative to glycine control, % at 25 µM. 2.5% of 340,000 active. AID 1259313;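 active = melting temperature shift of at least 10% of the positive control shift, at one fixed dose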
SENP1 inh: SENP1 (human) catalytic domain inhibition. inhibition, % at 10 µM. 0.21% of 360,000 active. Q9P0U3. recombinant SENP1 catalytic domain, CyPet-SUMO1-YPet FRET cleavage;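 active = inhibition at least 30% at 10 µM, raw YFP signal under a set limit, fluorescence ratio 0.5 to 1.5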;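 also: 0% = enzyme with DMSO and 100% = no enzyme wells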
Target sequence (Q9P0U3 419-644 limits assumed): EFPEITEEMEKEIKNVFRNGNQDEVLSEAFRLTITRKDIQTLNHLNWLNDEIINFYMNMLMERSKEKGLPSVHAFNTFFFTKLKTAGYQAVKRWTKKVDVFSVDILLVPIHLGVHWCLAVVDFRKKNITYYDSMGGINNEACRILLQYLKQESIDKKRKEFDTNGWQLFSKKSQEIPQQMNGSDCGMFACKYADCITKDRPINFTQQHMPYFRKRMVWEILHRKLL
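Test system: recombinant human SENP1 catalytic domain, His6-tagged / Medium: pH 8 Tris buffer with EDTA, NaCl, BME, BSA, NP40, catalase / Also added: SUMO1 FRET substrate flanked by Cypet and Ypet, 25 nM / Times: 50 min reaction at room temperature / Signal: FRET, CFP and YFP emission / Control set: no-enzyme low control and enzyme-plus-DMSO high control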
Arrestin-AP2 inh: inhibitors of human beta-arrestin and AP2 interaction; FITC-arrestin peptide / GST-AP2 beads, flow cytometry; AP2 beta2 appendage carries R879A mutation; inhibition, % at 10 µM; 0.31% of 340,000 active; AID 504490;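 active = inhibition above a set limit, near 3 SD of compounds lacking own fluorescence, cut at about 54% in these data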;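 also: plate controls were DMSO wells for no effect and 5 µM unlabelled arrestin peptide for full effect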
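Material – GST-tagged AP2 beta2-adaptin appendage (R879A) on 4 µm glutathione beads · Probe or stimulus – fluorescein-tagged arrestin peptide at 50 nM final · Timing – 12 min plus 1 h, RT · Detection – bead flow cytometry, FITC channel · Read-out basis – inhibition as reduced fluorescein signal on beads, percent · Medium – PBS plus Tween 20 (0.05%) and BSA (0.1%)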
hiPSC survival: hiPSC single-cell survival enhancement; survival enhancement, % at 20 µM; ATPlite luminescence; 100% = ROCK inhibitor wells, 0% = DMSO; 0.044% of 360,000 active; in the data active = survival enhancement above about 18%;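 also: cells exposed to compounds for 16 hours before the ATP read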
Cardio protect: myocardial damage modulation in H9c2 cells. H9c2 cardiomyocytes, H2O2 injury protection, ATPLite, 2 h. protection from H2O2 cell death, % at 20 µM. 0.63% of 360,000 active;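 active = compounds giving at least 50% protection of heart cells from peroxide-induced death in the single-dose screen, raw or plate-pattern-corrected value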;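 also: 0% = DMSO wells with peroxide and 100% = DMSO wells without peroxide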
FAS TE block: blocks the thioesterase domain of human fatty acid synthase; inhibition, % at 15 µM; P49327; 0.67% of 360,000 active; recombinant FAS-TE, OMFH fluorogenic substrate, fluorescence endpoint;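 active = compounds whose normalised, plate-corrected inhibition of enzyme fluorescence in the single-dose primary screen is 50% or more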;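 also: 0% = DMSO with enzyme and 100% = substrate without enzyme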
The depositor's hits bear a star; · = no result shown. A selection: hits, their analogues and other compounds. The true share with any hit is near 4%.

SMILES	NR3A LBD binder	SENP1 inh	Arrestin-AP2 inh	hiPSC survival	Cardio protect	FAS TE block
COc1cccc(-c2ccc(NC(=O)C3CCCN(CCCn4cccn4)C3)cc2)c1 (configuration not stated)	10*	0	16	0	2	-1
O=C(CNC(=O)c1n[nH]c2ccccc12)Nc1ccc(F)c(F)c1F	0	-2	-9	0	-1	-6
CC1(C)Cc2nc(NCCCO)c(C#N)cc2CO1	16*	-2	13	-3	1	-5
O=C(Cc1ccc(Cl)cc1)Nc1ccccc1Sc1ccccc1	15*	1	29	1	-19	44
Cn1cc(/C=C2\SC(=S)N(NC(=O)c3cccc(Cl)c3)C2=O)c2ccccc21	20*	-33	-2	0	-2	-44
COc1ccc(CCC(=O)O)c(C(CC(=O)O)C(=O)O)c1OS(=O)(=O)c1ccc(C)cc1 (configuration not stated)	·	2	·	1	0	-10
Cc1cnc(NC(=O)CCNC(=O)c2ccc([N+](=O)[O-])cc2)s1	-1	0	15	-2	3	19
COc1ccc(C(=O)NCCc2c[nH]c3ccccc23)cc1	10*	0	3	0	-3	-2
COc1ccc(OC)c(Nc2nc(-c3cccc([N+](=O)[O-])c3)nc3ccccc23)c1	-5	4	3	1	10	19
O=S(=O)(/N=C(/Nc1ccc(Cl)c(S(=O)(=O)Nc2ccccc2Cl)c1)c1ccc(F)cc1)c1ccccc1	14*	3	10	1	0	23
C=C1C(=O)CC2=C1[C@](Cc1ccc(F)cc1)(C(=O)OC)N(C(=O)c1ccccc1)C2	·	0	·	-1	·	-4
COc1ccc(OCCCC(=O)Nc2ccc(S(=O)(=O)N3CCOCC3)cc2)cc1	11*	-2	-6	0	-4	4
CC1CCc2nc(NC(=O)Nc3ccc4c(c3)OCO4)sc2C1 (configuration not stated)	31*	3	10	-2	-12	2
CC(O)(c1ccccc1)c1nc(-c2ccncc2)cs1 (configuration not stated)	·	0	·	0	-8	-2
Cc1sc2nc(CSCC(=O)N(CCC#N)c3ccccc3)[nH]c(=O)c2c1C	-1	-20	-3	-1	64*	-15
COc1ccc(NC(=O)COc2ccc(C)c(C)c2)cc1S(=O)(=O)N1CCCCC1	-4	0	-19	1	-6	20
COCCCNC(=O)CCC(=O)NNc1nc2ccccc2c2nc(-c3ccccc3)nn12	-2	3	-2	0	10	-10
COc1ccc2nc(NC(=O)c3ccc4ncsc4c3)sc2c1	26*	-167	5	-4	8	-9
Clc1cc(Cl)cc(Nc2ccccc2CN(C/C=C/c2ccc3c(c2)OCO3)Cc2ccccc2)c1	·	2	·	4	6	29
COc1cc2c(cc1OC)CN(CC(=O)Nc1ccccc1SC)CC2	-1	-8	39	0	-5	2
COc1ccc(Cl)cc1NC(=S)Nc1ccc(Cl)cn1	16*	0	7	2	0	-3
CC1=C(C(=O)N(C(C)C)C(C)C)CC(CC(=O)NCc2cccc3ccccc23)C(=O)N1Cc1ccc(C(C)(C)C)cc1 (configuration not stated)	·	-4	·	-2	-3	23
O=C(Nc1cc(C(F)(F)F)ccc1Cl)c1ccc(NC(=O)C(F)(F)F)cc1	28*	3	10	0	-22	14
O=c1[nH]cnc2c1c(-c1ccccc1)cn2-c1ccccc1	-1	0	-9	0	-3	0
Cc1cc(C2CCCCC2)n(O)c(=O)c1	-2	0	14	0	69*	21
SMILES	NR3A LBD binder	SENP1 inh	Arrestin-AP2 inh	hiPSC survival	Cardio protect	FAS TE block
CS(=O)(=O)N1CCc2cc(C(=O)Nc3ccc(Cl)cc3)ccc21	0	2	-7	-1	8	1
C[C@H]1CN([C@@H](C)CO)C(=O)CCCn2nncc2CO[C@H]1CN(C)S(=O)(=O)c1ccc2ccccc2c1	·	0	·	-1	6	-2
Cc1ccc(NC(=O)CC(=O)c2ccc([N+](=O)[O-])cc2)cc1S(=O)(=O)Nc1cccc(Cl)c1	25*	4	3	-2	-24	40
Cc1ccc([N+](=O)[O-])cc1S(=O)(=O)Nc1cccc(-c2ccc(N3CCCC3)nn2)c1	12*	3	-6	0	-2	44
COc1cccc(C(NC(C)=O)c2nc(-c3ccc4ccccc4c3)cs2)c1 (configuration not stated)	·	3	·	-2	-4	20
COc1ccc(Cl)cc1NC(=S)NCCSc1ccc(C)cc1	25*	0	47	3	-5	19
CCCc1cc(=O)oc2c3c(cc(OCC(=O)NCCN4CCOCC4)c12)OC(C)(C)CC3	-2	2	-7	-3	-2	-2
Cc1cc(Br)cn2c(Cc3ccsc3)c(C(C)(C)C)nc12	·	-38	·	12	2	0
Cn1c(N)c(C(=O)COC(=O)c2cc(C3CC3)nc3ccccc23)c(=O)n(Cc2ccccc2)c1=O	18*	-85	5	-4	-2	21
Cc1ccccc1N1CC(=O)N(c2ccccc2C)CC1=O	1	-1	0	4	11	-2
CC(C)=CCc1c(O)ccc(C2COc3c(CC=C(C)C)c(O)cc(O)c3C2=O)c1O (configuration not stated)	11*	-9	-1	2	-8	22
Cc1ccc(S(=O)(=O)NC(=O)COc2ccc([N+](=O)[O-])cc2)cc1	17*	3	1	4	-3	0
COc1ccc(OC)c(NC(=O)CCNS(=O)(=O)c2ccc3c(c2)CC(C)N3C(C)=O)c1 (configuration not stated)	·	2	·	6	2	-4
COc1ccc(C(=O)c2[nH]c(N)c(C(=O)NCCc3c[nH]c4ccccc34)c2-c2c(F)cccc2Cl)cc1	·	-19	·	1	·	3
Fc1cccc(C2NN=C(c3ccccc3)S2)c1 (configuration not stated)	34*	-2	-2	0	-7	3
CCOC(=O)[C@H]1[C@H]2COc3ccc(Br)cc3[C@@H]2N2C(=O)c3ccc(C)cc3NC(=O)[C@@]12C	6	1	-7	-2	6	23
COc1ccc2ccccc2c1/C=N/NC(=O)c1nnn(-c2nonc2N)c1CN(C)C	0	-2	40	0	0	-2
CCOC(=O)c1ccc(NC(=S)N2CCSC2c2ccc(Br)cc2)cc1 (configuration not stated)	18*	0	-5	-2	-16	28
CC(=O)Nc1cc(-c2ccoc2)cn2c(-c3ccccc3)cnc12	·	-25	·	-1	2	1
COc1cccc(Nc2nc(-c3cccc(N4C(=O)c5ccccc5C4=O)c3)cs2)c1	33*	-1	15	-2	-6	16
O=c1[nH]c(-c2ccc(Cl)cc2)cs1	-1	3	29	0	-4	-3
